Data set [1] deals with T1, Lipoprotein lipase (Bos taurus) (UniProt P11151).
T1 sequence (whole entry): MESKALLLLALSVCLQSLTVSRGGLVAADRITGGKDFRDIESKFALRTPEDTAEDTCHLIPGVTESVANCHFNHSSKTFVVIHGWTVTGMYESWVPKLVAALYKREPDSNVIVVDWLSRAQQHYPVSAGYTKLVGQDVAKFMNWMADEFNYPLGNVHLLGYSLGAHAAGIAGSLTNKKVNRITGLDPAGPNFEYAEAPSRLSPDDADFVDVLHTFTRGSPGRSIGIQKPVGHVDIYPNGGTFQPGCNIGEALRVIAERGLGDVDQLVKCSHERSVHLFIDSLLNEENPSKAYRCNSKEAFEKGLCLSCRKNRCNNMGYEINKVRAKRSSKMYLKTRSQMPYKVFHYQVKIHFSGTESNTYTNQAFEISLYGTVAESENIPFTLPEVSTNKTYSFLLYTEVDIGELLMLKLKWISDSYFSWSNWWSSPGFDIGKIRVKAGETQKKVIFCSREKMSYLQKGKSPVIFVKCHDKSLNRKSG
Briefly: Inhibition of bovine recombinant lipoprotein lipase at 100 uM using p-Nitrophenyl butyrate as substrate by HTS assay. In a few lines:
(§1)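 Recombinant LPL screened at 100 µM in a 384-well format with p-nitrophenyl butyrate as substrate. […] release was read as absorbance at 405 nm, and activity was expressed as fold change in absorbance.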

For data set [2], the target named is T1, Lipoprotein lipase (Bos taurus). The experiment in a line: Activation of bovine recombinant lipoprotein lipase at 100 uM using p-Nitrophenyl butyrate as substrate by HTS assay. In a few lines: as §1
Another data set deals with Rattus norvegicus. Briefly: In vivo activation of lipoprotein lipase in STZ-induced diabetes rat model relative to control. Format: functional.
The subject of data set [3] is Mus musculus. Briefly: Hepatoprotective activity against high fat diet fed C57BL/6 mouse liver assessed as increase in SIRT1 level at 10 mg/kg, ip administered daily on last week of 4 months study until end. Format: functional, organism-based. Summed up: (§2)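 Mice on a high-fat diet for four months were dosed at 10 mg/kg for seven days. Hepatic protein levels of SIRT1 or LC3 were then measured. n = 5 mice; significance at P<0.05.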

In data set [4] the target is T1, Lipoprotein lipase (Bos taurus). The experiment in a line: Activation of bovine recombinant lipoprotein lipase at 100 uM using p-Nitrophenyl butyrate as substrate by HTS assay relative to NO-1886. Summed up: as §1
The subject of data set [5] is Mus musculus. The experiment in a line: In vivo activation of lipoprotein lipase in high fat diet fed C57BL/6 mouse at 10 mg/kg, ip administered daily on last week of 4 months study until end by fluorescence assay. Format: functional, organism-based.
The test system of data set [6] is Mus musculus. Briefly: Hepatoprotective activity against high fat diet fed C57BL/6 mouse liver assessed as increase in LC3 level at 10 mg/kg, ip administered daily on last week of 4 months study until end. The class given is functional, organism-based. Summed up:
as §2

For data set [7], the system named is Mus musculus. Briefly: In vivo activation of lipoprotein lipase in high fat diet fed C57BL/6 mouse assessed as reduction in body weight at 1 to 10 mg/kg, ip administered daily on last week of 4 months study until end. The class given is functional, organism-based. In a few lines:
(§3)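 Mice fed a high-fat diet (60% kcal from fat) for four months, with daily i.p. dosing at 10 mg/kg during the final week. A dose-response at 1, 5 and 10 mg/kg was used to select the dose. Body weight, total body fat and lean mass were measured by EchoMRI before sacrifice. Mean ± S.D., n = 4.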

Data set [8] concerns Mus musculus. Briefly: Reduction in lipid accumulation in high fat diet fed C57BL/6 mouse liver at 10 mg/kg, ip administered daily on last week of 4 months study until end by hematoxylin and eosin staining based assay. The class given is functional, organism-based. Summed up: (§4)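 After four months of high-fat diet with 10 mg/kg i.p. dosing over the final week, livers were examined by gross morphology and size. Sections were stained with hematoxylin and eosin and viewed at 20X to assess lipid accumulation.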

Data set [9] deals with Mus musculus. The experiment in a line: Reduction in serum cholesterol level in high fat diet fed C57BL/6 mouse at 10 mg/kg, ip administered daily on last week of 4 months study until end. The class given is functional, organism-based. In a few lines:
(§5)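 Serum triglycerides and cholesterol measured with commercial kits after sacrifice. Mice had four months of high-fat diet, with 10 mg/kg i.p. given in the last week. Mean ± SE, n = 3.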

The test system of data set [10] is Mus musculus. Briefly: Reduction in serum triglycerides level in high fat diet fed C57BL/6 mouse at 10 mg/kg, ip administered daily on last week of 4 months study until end. The class given is functional, organism-based. Summed up: as §5
Data set [11] deals with Mus musculus. Briefly: In vivo activation of lipoprotein lipase in high fat diet fed C57BL/6 mouse assessed as reduction in total body fat content at 1 to 10 mg/kg, ip administered daily on last week of 4 months study until end. Format: functional, organism-based. Summed up: as §3
Data set [12] deals with Mus musculus. The experiment in a line: Toxicity in high fat diet fed C57BL/6 mouse liver assessed as morphological changes at 10 mg/kg, ip administered daily on last week of 4 months study until end by hematoxylin and eosin staining based assay. Format: organism-based. Particulars: in vivo, 2922 h. Summed up:
as §4

Substrate in data set [13]: CC1(C)CC1(C(=O)NCCCn1ccnc1)c1ccc(F)cc1
The experiment in a line: Binding affinity to bovine recombinant lipoprotein lipase assessed as Km for substrate using p-Nitrophenyl butyrate as substrate by Lineweaver-Burk plot analysis (reference value: 8.15 mM). Particulars: Bos taurus.

Activity calls are given as the source filed them. The calls are words filed in the database; no cut-off is given here.

Turning to `Cc1cccnc1CN1CCN(C(=O)C2(c3ccc(F)cc3)CC2(C)C)CC1` (configuration not stated), the inhibition entry in [1] was “Active”.
Take `O=C(Cc1ccccc1)NCCCn1ccnc1`: in [2], the outcome was Active.
With `O=C(Cc1ccc(S)cc1)NCCCn1ccnc1`, in data set [1], the inhibition entry is “Active”.
The same measure, in the same setting: with `O=C(Cc1ccc(O)cc1)NCCCn1ccnc1` the entry was “Active”.
On to `O=C(Cc1ccc(Cl)cc1)NCCCn1ccnc1`, for which the outcome in data set [2] was Active.
For the molecule `CC1(C)CC1(C(=O)NCCNc1cccnc1)c1ccc(F)cc1` (configuration not stated), the inhibition result in data set [1] was “Active”.
In the data set with Rattus norvegicus, `CCOP(=O)(Cc1ccc(C(=O)Nc2ccc(Br)cc2C#N)cc1)OCC` [IBROLIPIM] displayed an Activity of 59%.
On to `CC1(C)CC1(C(=O)NCCCn1ccnc1)c1ccc(F)cc1` (configuration not stated), for which the result (in the data set with Mus musculus [3]; with Mus musculus [5]; in data set [2]; in the data set on Mus musculus [6]; with Mus musculus [7]; in the data set on Mus musculus [8]) was Active. The result with Mus musculus [9], in the data set with Mus musculus [10] and in the data set with Mus musculus [11] was Active. Besides, the fold change (FC) in [4] worked out at 2. For the same molecule, the Activity result in the data set with Mus musculus [12] is “Non-Toxic”.
Take `CC1(C)CC1(C(=O)NCCCCN1CCOCC1)c1ccc(F)cc1` (configuration not stated): in [2], the outcome was Active.
Take `CC1(C)CC1(C(=O)NCCCc1csc(N)n1)c1ccc(F)cc1` (configuration not stated): in data set [1], the inhibition entry was “Active”.
In the case of `O=C(Cc1ccc(F)cc1)NCCCn1ccnc1`, the outcome in [2] was Active.

B1: Lipoprotein lipase (Bos taurus), P11151 (protein)
chain: MESKALLLLALSVCLQSLTVSRGGLVAADRITGGKDFRDIESKFALRTPEDTAEDTCHLIPGVTESVANCHFNHSSKTFVVIHGWTVTGMYESWVPKLVAALYKREPDSNVIVVDWLSRAQQHYPVSAGYTKLVGQDVAKFMNWMADEFNYPLGNVHLLGYSLGAHAAGIAGSLTNKKVNRITGLDPAGPNFEYAEAPSRLSPDDADFVDVLHTFTRGSPGRSIGIQKPVGHVDIYPNGGTFQPGCNIGEALRVIAERGLGDVDQLVKCSHERSVHLFIDSLLNEENPSKAYRCNSKEAFEKGLCLSCRKNRCNNMGYEINKVRAKRSSKMYLKTRSQMPYKVFHYQVKIHFSGTESNTYTNQAFEISLYGTVAESENIPFTLPEVSTNKTYSFLLYTEVDIGELLMLKLKWISDSYFSWSNWWSSPGFDIGKIRVKAGETQKKVIFCSREKMSYLQKGKSPVIFVKCHDKSLNRKSG
For B1, the Km (usually the concentration of substrate that gives half-maximal velocity) in [13] turned out to be 648 µM.

For the origin of these results see ChEMBL document CHEMBL3872250, “Structure-activity and in vivo evaluation of a novel lipoprotein lipase (LPL) activator” (Bioorg Med Chem Lett, 2017).
